# Shown are actives, neighbours in structure and some others; about 5.9% of the full set was active somewhere.
# Pf Dd2 growth = P. falciparum Dd2 growth inhibitors, primary screen, SYBR Green fluorescence, single dose replicates | 72 h; hits give low values | activity change, % at 10 µM | 2.3% of 94,000 active | AID 1159554, 2015; in the data active means activity change below about -80%; inconclusive means no clear call, values can overlap the other calls
# IDH1 mut inh = inhibitors of IDH1 R132H reductase, primary screen, biochemical, plate reader, single point; 0.18% of 70,000 active; inhibition, % at 10 µM; diaphorase/resazurin fluorescence, 60 min; Isocitrate dehydrogenase [NADP] cytoplasmic (Homo sapiens), O75874; in the data active means inhibition above about 34%; inconclusive means no clear call, values can overlap the other calls; inactive means below about 11%;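 further: 0% = DMSO and 100% = no enzyme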
# GASC1 inh = inhibitors of GASC-1 (KDM4C) histone demethylase, primary screen, biochemical, single concentration HTS; GST-KDM4C 2-372, H3K9me3 peptide, LANCE TR-FRET; inhibition, % at 12.5 µM; 0.15% of 96,000 active;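 active means mean replicate inhibition above about 25%, with at least 55% of replicates also reaching it, limit read from the data, passing the limit was not always enough; inconclusive means only one of those two conditions met; inactive means neither condition met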
# Target sequence (Q9H3R0 2-372 limits assumed): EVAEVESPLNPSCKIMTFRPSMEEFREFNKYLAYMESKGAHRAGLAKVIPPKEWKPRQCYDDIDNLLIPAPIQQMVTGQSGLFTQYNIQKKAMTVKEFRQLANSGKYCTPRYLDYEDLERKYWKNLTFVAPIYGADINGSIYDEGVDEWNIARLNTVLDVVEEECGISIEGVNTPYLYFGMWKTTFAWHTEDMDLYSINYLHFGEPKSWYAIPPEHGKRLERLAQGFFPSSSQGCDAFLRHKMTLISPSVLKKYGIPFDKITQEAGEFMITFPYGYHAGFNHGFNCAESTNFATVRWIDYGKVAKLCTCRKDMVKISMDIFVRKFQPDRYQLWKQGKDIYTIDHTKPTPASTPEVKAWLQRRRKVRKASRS
#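 System: N-terminal GST-fused human GASC-1 (KDM4C) fragment, residues 2-372; amount: enzyme final amount 10 nM; incubation: reaction 30 min RT, detection step 1 h RT; medium: HEPES buffer, pH 7.5, plus ascorbate; technique: LANCE TR-FRET, Eu antibody, ULight-streptavidin, EDTA, ex 340 nm, em 618/671 nm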
# T cruzi growth-1 = T. cruzi intracellular proliferation inhibitors, primary screen, cell-based, beta-gal Tulahuen parasites, NIH3T3 host, luminescence. AID 624255, 2012. T. cruzi beta-gal in NIH3T3, GalScreen luminescence, 90 h. 5.9% of 77,000 active. inhibition, % at 8.34 µM;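 active means mean inhibition above about 93%, with at least 55% of replicates each passing it, limit read from the data, passing the limit was not always enough; inconclusive means only one of those two conditions holds; inactive means neither condition holds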
# T cruzi growth-2 = T. cruzi intracellular proliferation inhibitors, confirmation, cell-based, NIH3T3 host, beta-gal parasite, luminescence, cherry-pick; T. cruzi beta-gal in NIH3T3, GalScreen luminescence, 90 h; 72% of 5,600 active; shares compounds with T cruzi growth-1; inhibition, % at 8.35 µM;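 active means mean replicate inhibition above about 95% and at least 55% of replicates individually reaching it, limit read from the data; inconclusive means only one of the two criteria is met; inactive means neither criterion is met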
# T cruzi growth-3 = inhibitors of intracellular T. cruzi replication, confirmation, NIH3T3 host cells, beta-gal parasites, cherry-pick, set 2. inhibition, % at 2.09 µM. T. cruzi beta-gal in NIH3T3, GalScreen luminescence, 90 h. shares compounds with T cruzi growth-1. 21% of 5,600 active;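 active means mean inhibition above about 95%, with at least 55% of replicates also reaching it, limit read from the data; inconclusive means meets just one of the two conditions; inactive means meets neither condition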;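 further: plate controls were neutral control median for no effect and positive control median for full effect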
# 3T3 cytotox = cytotoxicity in mouse NIH/3T3 fibroblasts, confirmation, cytotoxicity control for T. cruzi proliferation inhibitor project, cell-based, cherry-pick, single point; NIH/3T3 viability, CellTiter-Glo ATP luminescence, 90 h; 14% of 5,600 active; AID 651742, 2012; shares compounds with T cruzi growth-1; cytotoxicity (signal decrease), % at 8.35 µM;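 active means mean signal decrease across replicates above about 35% based on untreated-well scatter, with enough replicates individually passing, limit read from the data; inconclusive means no rule stated though some were filed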;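 further: 0% = median of neutral control wells and 100% = median of positive control wells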
# NIH3T3 tox 2 = NIH/3T3 fibroblast cytotoxicity, confirmation, cytotoxicity control, cell-based, cherry-pick, single point, set 2; shares compounds with T cruzi growth-1; NIH/3T3 viability, CellTiter-Glo ATP luminescence, 90 h; inhibition, % at 24.9 µM; 56% of 5,600 active; AID 651744, 2012;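 active means mean loss of cell viability signal at or above a set limit, and enough replicates individually reaching it; inconclusive means meets only the mean limit or only the replicate share; inactive means meets neither condition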;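 further: 0% = median of neutral control wells and 100% = median of positive control wells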
# Numbers without * were called inactive; ? = inconclusive; / = not tested or not shown; ! = not active in a repeat.
SMILES,Pf Dd2 growth,IDH1 mut inh,GASC1 inh,T cruzi growth-1,T cruzi growth-2,T cruzi growth-3,3T3 cytotox,NIH3T3 tox 2
N#C[C@H]1[C@@H](c2ccc(C#CC3(O)CCCC3)cc2)[C@H](CO)N1C(=O)C1CCC1,-24,/,-4,99*,104*,88,-3,69*
CN(CCO)c1ccc(/C=N/NC(=O)CCCCCCC(=O)NO)cc1,/,0,/,/,/,/,/,/
N#C[C@@H]1[C@@H](c2ccc(-c3cccc(F)c3)cc2)[C@@H](CO)N1c1nc(-c2ccccc2)cs1,-51,/,-2,99*,110*,99*,29,16
Cc1ccc(S(=O)(=O)Nc2ccc3c(c2)C(=O)N([C@H](C)CO)C[C@H](C)[C@H](CN(C)C(=O)Nc2ccc(C(F)(F)F)cc2)OCCCC[C@H](C)O3)cc1,-22,/,0,101*,101*,116*,-15,-1
CO[C@H]1CN(C)C(=O)c2ccc(NC(=O)c3ccccc3)cc2OC[C@@H](C)N(C)C[C@@H]1C,/,0,0,6,/,/,/,/
COc1ccc(S(=O)(=O)Nc2ccc3c(c2)C(=O)N([C@H](C)CO)C[C@H](C)[C@H](CN(C)S(=O)(=O)c2ccc(OC)cc2)OCCCC[C@H](C)O3)cc1,-58,0,0,100*,109*,64,2,9
C[C@H](CO)N1C[C@H](C)[C@@H](CN(C)CC2CCCCC2)Oc2ccc(NC(=O)CCC(F)(F)F)cc2C1=O,12,/,/,?,46,-21,-7,7
C[C@H](CO)N1C[C@H](C)[C@H](CN(C)Cc2cccc(C(=O)O)c2)Oc2cc(C3=CCCCC3)ccc2S1(=O)=O,-31,/,2,50,/,/,/,/
C[C@@H]1CCCCO[C@H](CN(C)C(=O)Nc2ccc(C(F)(F)F)cc2)[C@@H](C)CN([C@@H](C)CO)C(=O)c2cc(NC(=O)Nc3ccc(C(F)(F)F)cc3)ccc2O1,-88*,-2,-1,112*,108*,115*,2,?
COc1ccc2c3c([nH]c2c1)[C@@H](CO)N(Cc1nccs1)CC31CN(Cc2nccs2)C1,-37,/,-1,/,/,/,/,/
O=S(=O)(Nc1ncccn1)c1ccc(NC(=S)Nc2ccc(F)c(Cl)c2)cc1,/,3,/,/,/,/,/,/
C[C@H](CO)N1C[C@H](C)[C@H](CN(C)C(=O)Nc2ccc(F)cc2)OCCCC[C@H](C)Oc2ccc(NC(=O)Nc3ccc(C(F)(F)F)cc3)cc2C1=O,10,1,0,98*,91,109*,19,18
C[C@@H]1CN([C@H](C)CO)S(=O)(=O)c2ccc(-c3ccccc3)cc2O[C@H]1CN(C)S(=O)(=O)c1ccccc1F,-66,0,0,112*,?,89,64*,37*
CN(C)CC#Cc1ccc([C@@H]2[C@@H](CO)N3CCCCN(C(=O)Nc4ccccc4F)C[C@H]23)cc1,-2,/,4,-11,/,/,/,/
COC(=O)c1cc(OC)c(OC)cc1NC(=O)CCN1C(=O)c2ccccc2C1=O,/,0,/,/,/,/,/,/
COc1cccc(-c2ccc3c(c2)O[C@@H](CN(C)C(=O)C2CC2)[C@H](C)CN([C@H](C)CO)S3(=O)=O)c1,-31,/,0,71,/,/,/,/
CC(C)NC(=O)N1[C@H](C#N)[C@@H](c2ccc(C#CC3CC3)cc2)[C@@H]1CO,-32,/,1,?,109*,82,9,7
O=C(Nc1cccc([N+](=O)[O-])c1)C1CCCN(S(=O)(=O)c2ccc(F)cc2)C1 (configuration not stated),/,0,/,/,/,/,/,/
C[C@@H]1CN([C@H](C)CO)C(=O)c2cc(N(C)C)ccc2O[C@@H](C)CCCCO[C@@H]1CN(C)Cc1ccc2c(c1)OCO2,-18,/,-1,102*,23,18,2,11
CC(C)C#Cc1ccc([C@@H]2[C@H](CO)N3CCCCN(C(=O)Nc4ccccc4)C[C@@H]23)cc1,-28,/,0,82,/,/,/,/
COCCCNC(=O)c1cc(-c2ccccc2)nc2c(C)cc(C)cc12,/,0,/,/,/,/,/,/
Cc1ccc(S(=O)(=O)N(C)C[C@@H]2OCCCC[C@@H](C)Oc3ccc(NS(=O)(=O)c4cccs4)cc3C(=O)N([C@@H](C)CO)C[C@@H]2C)cc1,-74,/,-1,103*,104*,70,12,-2
COc1cccc(-c2ccc3c(c2)O[C@H](CN(C)C(=O)C2CCCCC2)[C@H](C)CN([C@H](C)CO)S3(=O)=O)c1,-18,/,0,115*,106*,98*,44*,87*
C[C@@H]1CN([C@@H](C)CO)C(=O)c2cc(NS(=O)(=O)c3ccc(F)cc3)ccc2O[C@@H](C)CCCCO[C@@H]1CN(C)S(=O)(=O)c1ccc(Cl)cc1,-76,0,1,?,106*,103*,-23,?
COc1ccc(CN(C)C[C@H]2Oc3ccc(NS(=O)(=O)c4ccc(C)cc4)cc3CC(=O)N([C@@H](C)CO)C[C@H]2C)cc1,18,2,1,/,/,/,/,/
C[C@H](CO)N1C[C@H](C)[C@H](CN(C)C(=O)C2CC2)Oc2cc(C#CCN(C)C)ccc2S1(=O)=O,4,-1,1,95*,109*,92,-9,20
C[C@@H]1CCCCO[C@@H](CN(C)C(=O)CCCN(C)C)[C@@H](C)CN([C@H](C)CO)C(=O)c2cc(N(C)C)ccc2O1,14,0,0,108*!,55,1,8,9
Cc1ccc(S(=O)(=O)N(C)C[C@@H]2OCCCC[C@H](C)Oc3ccc(NS(=O)(=O)c4ccc(Cl)cc4)cc3C(=O)N([C@@H](C)CO)C[C@@H]2C)cc1,-41,3,-1,118*,104*,115*,-5,-18
COCC(=O)N1CC[C@H]2[C@@H]1c1cc(-c3cccc(OC)c3)ccc1N(C)[C@H]2CO,8,/,2,101*,108*,79,4,-7
CCN(CC(=O)Nc1cccc(Cl)c1C)S(=O)(=O)c1ccc(F)cc1,/,-1,/,/,/,/,/,/
